Assay results taken from ChEMBL document CHEMBL4414577, “Discovery of Pyrrolo[2,3-b]pyridine (1,7-Dideazapurine) Nucleoside Analogues as Anti-Trypanosoma cruzi Agents” (J Med Chem, 2019).
Calls of active or inactive are those of the source. The rule behind the calls is not given here.

Columns and labels:
[1] = Cytotoxicity against human MRC5 SV2 cells assessed as reduction in cell viability incubated for 3 days by resazurin dye based assay; details: MRC-5 SV2, 72 h
[2] = tested on: Trypanosoma cruzi; test: Antitrypanosomal activity against Trypanosoma cruzi Tulahuen CL2 amastigotes infected in human MRC5 SV2 cells incubated for 7 days by chlorophenol red beta-D-galactopyranoside substrate based spectrophotometric assay; format: functional, organism-based; details: Tulahuen CL2, MRC-5 SV2, 168 h
How it was run: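 Intracellular amastigotes of β-galactosidase-expressing Tulahuen strain grown in MRC-5 fibroblast host cells. EC50 in μM given as mean and SEM of two or three independent experiments; some values come from a single determination.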

[3] = Selectivity index, ratio for EC50 for human MRC5 SV2 cells to EC50 for Trypanosoma cruzi Tulahuen CL2 amastigotes infected in human MRC5 SV2 cells; format: toxicity, cell-based; details: read-out: Ratio EC50
[4] = tested on: Trypanosoma cruzi; test: Antitrypanosomal activity against bloodstream form of Trypanosoma cruzi Y trypomastigotes measured after 24 hrs by Neubauer chamber-based light microscopic analysis; format: functional, organism-based
[5] = Cytotoxicity against Swiss mouse primary cardiac cells assessed as reduction in cell viability incubated for 24 hrs by PrestoBlue dye based colorimetry
[6] = tested on: L929; test: Cytotoxicity against mouse L929 cells assessed as reduction in cell viability; format: cell-based
[7] = tested on: Trypanosoma cruzi; test: (§1) In vivo antitrypanosomal activity against Trypanosoma cruzi Y trypomastigotes infected in Swiss mouse assessed as reduction in parasitemia at 100 mg/kg, po administered once daily via gavage for 5 days starting from 5 days post-infection and measured 8 days post-infection by light microscopic method relative to control; format: functional; set-up: scale not given: the % may be the effect or the level left
How it was run: (§2)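 Male Swiss Webster mice (18-20 g, 4-5 weeks) infected i.p. with 10⁴ Y-strain bloodstream trypomastigotes; six per group. Oral gavage from 5 dpi for 5 consecutive days: test compound at 25 mg/kg b.i.d. (2.0 mg/mL in 10% EtOH, 0.1 M citrate pH 3.02), benznidazole at 100 mg/kg s.i.d. Parasites counted in 5 μL tail blood to 30 dpi; mortality followed daily to 40 dpi.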

[8] = tested on: Trypanosoma cruzi; test: as §1, with “up to 30” for “8”; format: functional; set-up: scale not given: the % may be the effect or the level left; how it was run: as §2
[9] = tested on: Trypanosoma cruzi; test: In vivo antitrypanosomal activity against Trypanosoma cruzi Y trypomastigotes infected in Swiss mouse assessed as mouse survival at 100 mg/kg, po administered once daily via gavage for 5 days starting from 5 days post-infection and measured daily up to 40 days post-infection; format: functional, organism-based; how it was run: as §2
[10] = Toxicity in Swiss Webster mouse infected with Trypanosoma cruzi Y trypomastigotes assessed as body weight loss at 100 mg/kg, po administered once daily via gavage for 5 days starting from 5 days post-infection and measured daily up to 40 days post-infection; format: organism-based; details: in vivo
How it was run: (§3)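 Male Swiss Webster mice were infected i.p. with 10⁴ Y-strain trypomastigotes and treated by oral gavage for 5 days from 5 dpi. Regimens were 25 mg/kg b.i.d. (10% EtOH/citrate vehicle) or benznidazole 100 mg/kg s.i.d. Body weight and visual clinical signs were monitored, with daily mortality checks up to 40 dpi. There were six mice per group.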

[11] = Toxicity in Swiss Webster mouse infected with Trypanosoma cruzi Y trypomastigotes assessed as appearance of clinical symptoms at 100 mg/kg, po administered once daily via gavage for 5 days starting from 5 days post-infection and measured daily up to 40 days post-infection; format: organism-based; details: in vivo; how it was run: as §3
[12] = tested on: Trypanosoma cruzi; test: (§4) In vivo antitrypanosomal activity against Trypanosoma cruzi Y trypomastigotes infected in Swiss mouse assessed as reduction in parasitemia at 100 mg/kg, po administered once daily for 5 days with 2 days interval for 3 cycles and measured 9 days post-infection by light microscopy; format: functional, organism-based
How it was run: (§5)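 Male Swiss Webster mice infected i.p. with 10⁴ Y-strain bloodstream trypomastigotes; six per group. Oral gavage from 5 dpi for 15 days (three 5-day rounds, 2 days off): test compound 25 mg/kg b.i.d., benznidazole 100 mg/kg s.i.d. Parasites counted in 5 μL tail blood to 30 dpi; mortality followed to 53 dpi.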

[13] = tested on: Trypanosoma cruzi; test: as §4, with “up to 30” for “9”, “microscopy relative to control” for “microscopy”; format: functional, organism-based; how it was run: as §5
[14] = tested on: Trypanosoma cruzi; test: In vivo antitrypanosomal activity against Trypanosoma cruzi Y trypomastigotes infected in Swiss mouse assessed as mouse survival at 100 mg/kg, po administered once daily for 5 days with 2 days interval for 3 cycles and measured […]; format: functional, organism-based; how it was run: as §5
[15] = Toxicity in Swiss Webster mouse infected with Trypanosoma cruzi Y trypomastigotes assessed as body weight loss at 100 mg/kg, po administered once daily for 5 days with 2 days interval for 3 cycles; format: organism-based; details: in vivo
How it was run: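 Y-strain-infected male Swiss Webster mice were dosed orally for 15 days (three rounds of 5 days, 2 drug-free days between) starting at 5 dpi. Regimens were 25 mg/kg b.i.d. or benznidazole 100 mg/kg s.i.d. Weight loss was recorded as a sign of toxicity, with mortality checked daily up to 53 dpi. There were six mice per group.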

[16] = tested on: Trypanosoma cruzi; test: Antitrypanosomal activity against Trypanosoma cruzi Y amastigotes infected in Swiss mouse primary cardiac cells incubated for 168 hrs with media replenishment for every 48 hrs followed by compound washout and measured after 168 hrs by light microscopic method; format: functional, organism-based
How it was run: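 Cardiac cells plated 24 h, then infected 24 h at 37 °C with Y-strain bloodstream trypomastigotes (parasite:host 10:1) and washed. Serial dilutions (up to 5 µM) for 168 h at 37 °C, drug medium renewed every 48 h. PBS rinse, 168 h drug-free. Giemsa-stained; infected cells and parasites per cell scored in 200 cells. EC50 from infection-index inhibition; two experiments, duplicate.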

[17] = tested on: Trypanosoma cruzi; test: In vivo antitrypanosomal activity against Trypanosoma cruzi Y trypomastigotes infected in Swiss mouse assessed as reduction in parasitemia at 100 mg/kg, po administered once daily via gavage for 5 days starting from 5 days post-infection in presence of cyclophosphamide by light microscopic method; format: functional, organism-based
[18] = tested on: Trypanosoma cruzi; test: In vivo antitrypanosomal activity against Trypanosoma cruzi Y trypomastigotes infected in Swiss mouse assessed as reduction in parasitemia at 100 mg/kg, po administered once daily for 5 days with 2 days interval for 3 cycles in presence of cyclophosphamide by light microscopy; format: functional, organism-based

Compound | EC50 [1] | EC50 [2] | selectivity ratio [3] | also measured
Nc1ccnc2c1c(-c1cccs1)cn2[C@@H]1O[C@H](CO)[C@@H](O)[C@H]1O | > 64 µM | 36.9 µM | > 1.7 | 
Nc1ccnc2c1c(Cl)cn2[C@@H]1O[C@H](CO)[C@@H](O)[C@H]1O | > 64 µM | 0.19 µM | > 337 | EC50 [4]: > 50 µM; EC50 [5]: > 400 µM; EC50 [6]: > 200 µM
Nc1ccnc2c1c(I)cn2[C@H]1C[C@H](O)[C@@H](CO)O1 | > 64 µM | > 64 µM |  | 
Nc1ccnc2c1c([N+](=O)[O-])cn2[C@@H]1O[C@H](CO)[C@@H](O)[C@H]1O | > 64 µM | 47.7 µM | > 1.3 | 
Nc1ccnc2c1c(I)cn2[C@@H]1O[C@H](CO)C[C@H]1O | > 64 µM | > 64 µM |  | 
Nc1ccnc2[nH]cc(I)c12 | > 64 µM | > 64 µM |  | 
O=C(Cn1ccnc1[N+](=O)[O-])NCc1ccccc1 [BENZNIDAZOLE] |  | 2.36 µM |  | Activity [7]: 100%; Activity [8]: 100%; Activity [9]: Active; Activity [10]: Non-Toxic; Activity [11]: Non-Toxic; Activity [12]: Active; Activity [13]: Active; Activity [14]: inactive; Activity [15]: Non-Toxic; EC50 [4]: 5.7 µM; EC50 [5]: > 400 µM; EC50 [6]: > 200 µM; EC50 [16]: 2.7 µM; Activity [17]: inactive; Activity [18]: inactive
Nc1ccnc2c1c(C#Cc1ccccc1)cn2[C@@H]1O[C@H](CO)[C@@H](O)[C@H]1O | > 64 µM | > 64 µM |  | 
C[C@H]1O[C@@H](n2cc(I)c3c(N)ccnc32)[C@H](O)[C@@H]1O | > 64 µM | > 64 µM |  | 
Nc1ccnc2c1c(Br)cn2[C@@H]1O[C@H](CO)[C@@H](O)[C@H]1O | > 64 µM | 0.2 µM | > 320 | 
Nc1ccnc2c1c(-c1ccccn1)cn2[C@@H]1O[C@H](CO)[C@@H](O)[C@H]1O | > 64 µM | > 64 µM |  | 
N#Cc1cn([C@@H]2O[C@H](CO)[C@@H](O)[C@H]2O)c2nccc(N)c12 | 18.5 µM | 4 µM | 4.6 | 
CCc1cn([C@@H]2O[C@H](CO)[C@@H](O)[C@H]2O)c2nccc(N)c12 | > 64 µM | > 64 µM |  | 
Cc1cn([C@@H]2O[C@H](CO)[C@@H](O)[C@H]2O)c2nccc(N)c12 | 51.6 µM | 1.14 µM | 45 | EC50 [4]: > 50 µM; EC50 [6]: > 200 µM
Nc1ccnc2c1c(-c1ccccc1)cn2[C@@H]1O[C@H](CO)[C@@H](O)[C@H]1O | > 64 µM | > 64 µM |  | 
Nc1ncnc2c1c(I)cn2[C@@H]1O[C@H](CO)[C@@H](O)[C@H]1O [IODOTUBERCIDIN] | 5.35 µM | 0.8 µM | 6.7 | 
Nc1ccnc2c1c(C1CCCCC1)cn2[C@@H]1O[C@H](CO)[C@@H](O)[C@H]1O | > 64 µM | > 64 µM |  | 
Nc1ccnc2c1c(F)cn2[C@@H]1O[C@H](CO)[C@@H](O)[C@H]1O | > 64 µM | 8.8 µM | > 7.3 | 
C#Cc1cn([C@@H]2O[C@H](CO)[C@@H](O)[C@H]2O)c2nccc(N)c12 | 59 µM | 0.08 µM | 730 | EC50 [4]: 40.5 µM; EC50 [6]: > 200 µM
Cc1ccnc2c1c(I)cn2[C@@H]1O[C@H](CO)[C@@H](O)[C@H]1O | 2.29 µM | 7.98 µM | 0.29 | 
Nc1ccnc2c1ccn2[C@@H]1O[C@H](CO)[C@@H](O)[C@H]1O | 17.9 µM | 2.27 µM | 7.9 | 
Nc1ccnc2c1c(/C=C/c1ccccc1)cn2[C@@H]1O[C@H](CO)[C@@H](O)[C@H]1O | > 64 µM | > 64 µM |  | 
OC[C@H]1O[C@@H](n2cc(I)c3c(Cl)ccnc32)[C@H](O)[C@@H]1O | 2.18 µM | 2.14 µM | 1 | 
Nc1ccnc2c1c(C(F)(F)F)cn2[C@@H]1O[C@H](CO)[C@@H](O)[C@H]1O | 0.73 µM | 1.56 µM | 0.47 | 
Nc1ccnc2c1c(C1=CCCCC1)cn2[C@@H]1O[C@H](CO)[C@@H](O)[C@H]1O | > 64 µM | > 64 µM |  | 
Nc1ccnc2c1c(-c1ccc(Cl)cc1)cn2[C@@H]1O[C@H](CO)[C@@H](O)[C@H]1O | > 64 µM | > 64 µM |  | 
C=Cc1cn([C@@H]2O[C@H](CO)[C@@H](O)[C@H]2O)c2nccc(N)c12 | > 64 µM | 0.81 µM | > 79 | EC50 [4]: > 50 µM; EC50 [6]: > 200 µM
OC[C@H]1O[C@@H](n2cc(I)c3cccnc32)[C@H](O)[C@@H]1O | 52.9 µM | 1.75 µM | > 30 | EC50 [4]: 36.3 µM; EC50 [6]: > 200 µM
